{"data": "Results gathered from unrelated publications", "target": "Serine/threonine-protein kinase PAK 2 (PAK2, Homo sapiens, UniProt Q13177)", "note": "Each line is one published result; the experiments were not run side by side."}
{"SMILES": "Cc1c(NC(=O)c2cc(C(N)=O)nc3cc(F)ccc23)c(C(F)(F)F)nn1Cc1ccc(C#N)cc1", "assay": "cell-free assay, competition with immobilised ligand", "setting": "1 µM", "endpoint": "remaining binding", "value": "88%"}
{"SMILES": "C=CC(=O)Nc1cc(Nc2nccc(Nc3cc(Cl)c(F)cc3C(C)(C)O)n2)c(OC)cc1N1CC[C@@H](N(C)C)C1", "assay": "enzyme activity, inhibitor", "setting": "1 µM", "endpoint": "inhibition", "value": "5%"}
{"SMILES": "COc1cc2ncnc(Nc3ccc(F)c(Cl)c3)c2cc1OCCCN1CCOCC1", "assay": "cell-free assay", "setting": "0.5 µM", "endpoint": "remaining signal", "value": "100%"}
{"SMILES": "Cc1ccc(C(=O)Nc2ccc(CN3CCN(C)CC3)c(C(F)(F)F)c2)cc1C#Cc1cnc2cccnn12", "assay": "enzyme activity, inhibitor", "setting": "23.5 nM", "endpoint": "remaining activity", "value": "70%"}
{"SMILES": "CS(=O)(=O)NCC[C@H](NC(=O)c1cncc2c1cnn2-c1ccc(F)cc1)c1ccnc(S(C)(=O)=O)c1", "assay": "cell-free assay, competition with immobilised ligand", "setting": "1 µM", "endpoint": "remaining binding", "value": "71%"}
{"SMILES": "Cc1sc(C(=O)NC2COC2)cc1-n1cc(NC(=O)Nc2c(F)cccc2Cl)cn1", "assay": "enzyme activity, inhibitor", "setting": "10 µM", "endpoint": "remaining activity", "value": "106%"}
{"SMILES": "CN1CC(Oc2cnc(C#N)cc2-c2ccn3nc(NC(=O)C4CC4)cc3c2)C1", "assay": "enzyme activity, inhibitor", "setting": "1 µM", "endpoint": "inhibition", "value": "-7%"}
{"SMILES": "O=C1NC(=O)c2cc(Nc3ccc(F)cc3)c(Nc3ccc(F)cc3)cc21", "assay": "cell-free assay", "setting": "0.5 µM", "endpoint": "remaining signal", "value": "98.5%"}
{"SMILES": "Cc1cnc(NC2CCOCC2)nc1-n1cnc(C(=O)NC(CN)c2cc(F)cc(Cl)c2)c1 (stereo not shown)", "assay": "enzyme activity, inhibitor, radiometric", "setting": "1 µM", "endpoint": "remaining activity", "value": "77%"}
{"SMILES": "Cc1cc(NC(=O)c2cccc3cc(-c4cccc5[nH]nc(N)c45)ccc23)ccc1F", "assay": "enzyme activity, inhibitor", "setting": "0.1 µM", "endpoint": "activity vs control", "value": "98%"}
{"SMILES": "Nc1cnc(N2CCc3cc(S(=O)(=O)Nc4c(F)cc(Cl)cc4F)cc(N4CCCC4=O)c32)nc1", "assay": "cell-free assay, competition with immobilised ligand", "setting": "1 µM", "endpoint": "remaining binding", "value": "78%"}
{"SMILES": "CCCS(=O)(=O)Nc1ccc(F)c(C(=O)c2c[nH]c3ncc(-c4ccc(Cl)cc4)cc23)c1F", "assay": "enzyme activity, inhibitor", "setting": "1 µM", "endpoint": "inhibition", "value": "< 10%"}
{"SMILES": "Cn1c(=O)n(-c2ccc(C(C)(C)C#N)cc2)c2c3cc(-c4cnc5ccccc5c4)ccc3ncc21", "assay": "enzyme activity, inhibitor", "setting": "10 µM", "endpoint": "remaining activity", "value": "87%"}
{"SMILES": "COc1cc(Nc2cnc(C#N)c(O[C@H](C)CN(C)C)n2)ncc1-c1cnn(C)c1", "assay": "enzyme activity, inhibitor, radiometric", "setting": "10 µM", "endpoint": "remaining activity", "value": "70%"}
{"SMILES": "C[C@H](NC(=O)c1cnc2n1[C@](C)(Cc1ccc(C#N)cc1)C(=O)N2c1cc(Cl)c(F)c(Cl)c1)C(=O)NC1(c2ccccn2)CC1", "assay": "cell-free assay, competition with immobilised ligand", "setting": "1 µM", "endpoint": "remaining binding", "value": "92%"}
{"SMILES": "CNC(=O)c1cc(Oc2ccc(NC(=O)Nc3ccc(Cl)c(C(F)(F)F)c3)cc2)ccn1", "assay": "cell-free assay", "setting": "0.5 µM", "endpoint": "remaining signal", "value": "101%"}
{"SMILES": "CN([C@@H]1CCc2c(CC(=O)O)c3cc(S(C)(=O)=O)ccc3n2C1)S(=O)(=O)c1ccc(F)cc1", "assay": "cell-free assay, competition with immobilised ligand", "setting": "1 µM", "endpoint": "remaining binding", "value": "100%"}
{"SMILES": "Cc1ccc(Nc2nccc(N(C)c3ccc4c(C)n(C)nc4c3)n2)cc1S(N)(=O)=O", "assay": "enzyme activity, inhibitor", "setting": "0.3 µM", "endpoint": "inhibition", "value": "1%"}
{"SMILES": "O=C(Nc1cnc(Oc2ccc(F)cc2)nc1)N1CCc2ncccc2[C@@H]1c1ccc(F)cc1", "assay": "cell-free assay, competition with immobilised ligand", "setting": "1 µM", "endpoint": "remaining binding", "value": "59%"}
{"SMILES": "CCN(CC)CCNC(=O)c1c(C)[nH]c(/C=C2\\C(=O)Nc3ccc(F)cc32)c1C", "assay": "enzyme activity, inhibitor", "setting": "10 µM", "endpoint": "inhibition", "value": "8%"}
{"SMILES": "CSc1cccnc1N1CCN(Cc2nc3ccccc3[nH]2)CC1", "assay": "cell-free assay, competition with immobilised ligand", "setting": "1 µM", "endpoint": "remaining binding", "value": "100%"}
{"SMILES": "FC(F)(F)Oc1cccc(-c2cnc3ccc(-c4ccncc4)nn23)c1", "assay": "enzyme activity, inhibitor, radiometric", "setting": "5 µM", "endpoint": "activity vs control", "value": "88%"}
